Bioassay records deposited in PubChem BioAssay by several laboratories.
Most compounds without a hit are left out; they make up all but 1.7% or so of the library.
Rpn11 block: Rpn11 (human) deubiquitinase inhibition; O00487; human 26S proteasome, Ub4-pepOG fluorescence polarization; 20S core pre-blocked with epoxomicin; inhibition, % at 20 µM; 0.59% of 360,000 active;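 active = inhibition at 20 µM, scaled to each plate's controls, above about 33%, limit read from the data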
Target sequence (O00487 whole entry, looked up): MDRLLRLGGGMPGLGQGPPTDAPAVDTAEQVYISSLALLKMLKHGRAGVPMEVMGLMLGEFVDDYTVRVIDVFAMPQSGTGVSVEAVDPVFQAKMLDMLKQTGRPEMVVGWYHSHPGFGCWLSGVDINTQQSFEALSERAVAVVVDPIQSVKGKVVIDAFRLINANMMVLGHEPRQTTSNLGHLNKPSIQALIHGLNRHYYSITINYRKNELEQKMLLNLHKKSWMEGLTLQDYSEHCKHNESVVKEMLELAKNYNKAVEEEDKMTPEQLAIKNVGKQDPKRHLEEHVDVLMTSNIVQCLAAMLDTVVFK
TPT1 inhibitor: blocks Candida albicans tRNA 2'-phosphotransferase. recombinant caTPT1, FP RNA substrate dephosphorylation. inhibition, % at 5 µM. 0.81% of 300,000 active;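 active = inhibition above the mean of all tested compounds plus 3 SD, set per screening campaign, cut at about 24% in these data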;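 also: plate controls were DMSO alone for no effect and ferristatin control at 100 nM for full effect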
HNF4A DNA FP: change in binding of human HNF4 alpha to DNA; P41235; HNF4a-FITC DNA binding, fluorescence polarization, 1 h; activity change, % at 10 µM; 0.3% of 360,000 active; in the data active = activity change above about 30%, passing the limit was not always enough
CSN inh: inhibitors of human CSN-mediated cullin deneddylation | Q92905 | Purified CSN, SCF-Nedd8-OG deneddylation, fluorescence polarization | inhibition, % at 12.5 µM | 0.38% of 360,000 active;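 active = pattern-corrected inhibition above about 35%, with an unprinted fluorescence ratio check between 0.5 and 1.5, limit read from the data, passing the limit was not always enough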;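 also: 0% = enzyme with substrate and 100% = substrate without enzyme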
Target sequence (Q92905 whole entry, looked up, one chain of several): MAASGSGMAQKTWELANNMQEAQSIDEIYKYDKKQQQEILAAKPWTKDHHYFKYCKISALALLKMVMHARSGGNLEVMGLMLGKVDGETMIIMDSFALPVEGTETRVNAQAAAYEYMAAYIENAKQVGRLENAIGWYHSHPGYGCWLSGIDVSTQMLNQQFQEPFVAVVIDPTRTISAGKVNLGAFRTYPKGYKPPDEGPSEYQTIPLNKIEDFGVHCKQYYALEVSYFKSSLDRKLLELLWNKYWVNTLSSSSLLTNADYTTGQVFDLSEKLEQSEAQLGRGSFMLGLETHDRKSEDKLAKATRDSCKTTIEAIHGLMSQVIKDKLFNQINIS
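Detection – fluorescence polarization · System – HEK293T-derived human Csn5 enzyme · Controls – substrate-only high control, full reaction low control · Timing – 90 min, room temperature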
IDE inh: cellular human IDE inhibition; inhibition, % at 5.59 µM; HEK cells, FAbetaB cleavage, fluorescence polarization; P14735; 0.41% of 320,000 active; AID 434962;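 active = percent inhibition above the average of all tested compounds plus 3 SD, set per screening campaign, cut at about 16% in these data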;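 also: IDE supplied by intact live HEK cells; FP after avidin binding of uncleaved biotin substrate so inhibition keeps polarization high; 0% = DMSO wells and 100% = 60 µM reference IDE inhibitor Ii1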
IDE cell activ: activators of human insulin-degrading enzyme in cells; 0.073% of 340,000 active; HEK cells, FAbeta-B cleavage, fluorescence polarization; 0% vehicle, 100% cell-free pure enzyme wells; AID 493087; activation, % at 5.96 µM; P14735;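 active = activation above the mean of all tested compounds plus 3 SD, set per screening campaign, cut at about 17% in these data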
caTPT1 confirm: TPT1 (C. albicans) inhibition, confirmation; inhibition, % at 5 µM; 74% of 2,400 active; recombinant caTPT1, fluorescence polarization, RNase T1 coupled; shares compounds with TPT1 inhibitor;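 active = inhibition above the primary screen limit, the mean inhibition of all tested compounds plus 3 SD, cut at about 25% in these data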
RNase T1 inh: RNase T1 inhibition in TPT1 counter-screen; shares compounds with TPT1 inhibitor; RNase T1 cleavage, fluorescence polarization, 1536-well; inhibition, % at 5 µM; 83% of 2,400 active;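 active = inhibition above the solvent-only control well mean plus 3 SD, limit set per screening run, cut at about 23% in these data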;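 also: plate controls were DMSO wells with enzyme for no effect and wells without RNase T1 for full effect; inhibitors block cleavage so intact labeled substrate keeps polarization high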
IDE inh confirm: confirmation of human insulin-degrading enzyme inhibitors in cells; shares compounds with IDE inh; HEK cells, FAbetaB cleavage, fluorescence polarization; inhibition, % at 5.59 µM; 51% of 1,200 active;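 active = mean inhibition across triplicate wells above the cutoff set by the earlier primary insulin-degrading enzyme screen, cut at about 16% in these data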;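 also: 0% = DMSO wells and 100% = 60 µM reference IDE inhibitor Ii1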
HEK293 tox: HEK cell cytotoxicity, counter-screen for IDE inhibitors. shares compounds with IDE inh. inhibition, % at 5.59 µM. HEK293 cytotoxicity, ATP luminescence. 28% of 1,200 active; in the data active = inhibition above about 22%;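 also: 0% = vehicle wells and 100% = reference cytotoxic drug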
Rpn11 confirm: confirmation of human proteasome Rpn11 inhibitors; 29% of 1,900 active; inhibition, % at 20 µM; AID 602318; purified human 26S proteasome, Ub4-pepOG fluorescence polarization; proteasome pretreated with epoxomicin; shares compounds with Rpn11 block
MMP-2 counter: blocks human MMP-2, flagging nonselective RPN11 hits; shares compounds with Rpn11 block; recombinant MMP-2, FRET peptide cleavage fluorescence; inhibition, % at 20 µM; 4% of 1,900 active; AID 602330;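 also: human MMP-2 activated beforehand with APMA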
Thrombin inh: counter-screen for RPN11 inhibitors: inhibition of bovine thrombin; bovine thrombin cleavage of Ub4-pepOG, fluorescence polarization; 13% of 1,900 active; shares compounds with Rpn11 block; inhibition, % at 20 µM;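 active = mean inhibition at least 40% at 20 µM, or signal 3 deviations below plate average, so some actives read negative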;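 also: plate controls were thrombin with DMSO for no effect and buffer wells lacking thrombin for full effect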
HNF4a DNA conf: change in binding of human HNF4 alpha to DNA, retest; AID 1224897; shares compounds with HNF4A DNA FP; 99% of 210 active; activity change, % at 12.5 µM; HNF4A-FITC DNA binding, fluorescence polarization, 1 h; call rule not given here
An asterisk follows results filed as active; · = not tested or not shown. Rule as the data show it, unless noted: active = inhibition above about 40%; inactive = the rest.

SMILES	Rpn11 block	TPT1 inhibitor	HNF4A DNA FP	CSN inh	IDE inh	IDE cell activ	caTPT1 confirm	RNase T1 inh	HNF4a DNA conf	others
Cc1ccc(CN2CC(C(=O)N3CCN(c4ccccc4O)CC3)CC2=O)cc1 (stereo not given)	0.9	-2.1	0.1	7.1	0.2	3.8	·	·	·
CCN1CCc2c(sc(NC(=O)c3ccc4ccccc4c3)c2C(N)=O)C1	·	65.3*	38.1*	30.9	12.7	-8.8	80.2*	89.0*	65.1*
O=C(Nc1ccc(S(=O)(=O)Nc2nccs2)cc1)c1ccc(N2C(=O)c3ccccc3C2=O)cc1	67.9*	41.4*	53.3*	67.2*	0.9	2.1	64.8*	77.4*	65.8*	Rpn11 confirm=91.3*;MMP-2 counter=-28.9;Thrombin inh=46.0*
Nc1cccc2c1C(=O)N(C(=O)/C=C/c1cccc(F)c1)C2=O	-2.6	-14.2	-8.2	23.0	-4.8	2.5	·	·	·
C=CCNc1sc(C(=O)c2ccc(Br)s2)c(N)c1C#N	·	27.9*	54.9*	29.7	-4.6	2.3	37.8*	48.6*	50.8*
O=C(c1cnn(C(=O)c2ccco2)c1)c1cc(Cl)cc(Cl)c1O	12.1	·	13.5	5.8	0.8	-1.4	·	·	·
COc1ccc(C2NN=C(c3c[nH]c4ccccc34)C2O)cc1 (stereo not given)	94.0*	73.1*	57.1*	25.5	1.6	-1.6	65.0*	77.8*	89.0*
O=C(Cc1ccccc1F)Nc1nc(-c2ccc(F)c(F)c2)cs1	5.2	-2.2	-0.4	4.4	-3.6	-2.2	·	·	·
N#Cc1c(Nc2cccc(F)c2)sc2c(O)cc(=O)[nH]c12	·	51.3*	44.2*	34.5	7.3	·	28.7*	40.3*	52.2*
Cc1ccc(F)c(S(=O)(=O)NC(=O)C2(C)CCN2C(=O)CC2CCCCC2)c1 (stereo not given)	-2.2	·	-0.7	-1.0	·	·	·	·	·
Cc1ccc(S(=O)(=O)N(C)C)cc1NC(=O)COC(=O)c1ccc2c(c1)NC(=O)CS2	4.5	1.2	0.5	0.0	-1.6	0.1	·	·	·
COc1ccc(-c2nnc(C)c3nocc23)cc1	89.0*	67.3*	56.4*	8.0	-1.4	0.8	60.1*	69.0*	63.1*	Rpn11 confirm=48.4*;MMP-2 counter=-5.4;Thrombin inh=40.0
CSc1nsc(/C=C/Nc2ccc(C(=O)O)cc2)c1C#N	67.9*	30.5*	48.9*	28.5	1.0	-13.6	42.6*	52.7*	45.2*	Rpn11 confirm=53.2*;MMP-2 counter=-7.5;Thrombin inh=41.7*
O=C(/C=C/c1ccccc1Cl)c1ccccc(=O)c1O	14.8	-1.2	-4.2	19.1	-1.3	4.5	·	·	·
Cc1noc(/C=C/N(C)C)c1S(=O)(=O)N1CCN(c2ccccc2)CC1	2.6	6.4	-4.9	0.6	4.0	-7.8	·	·	·
COc1ccc(O)c(C(=O)c2coc(=N)c(C(=O)Nc3ccc(SC(F)F)cc3)c2)c1	·	63.5*	44.1*	55.8*	20.3*	-22.1	75.2*	78.0*	64.8*	IDE inh confirm=38.0*;HEK293 tox=24.5*
CCOC(=O)C1=C(C)NC(=O)NC1c1ccc(N2CCC(c3ccccc3)=N2)cc1 (stereo not given)	·	53.3*	54.9*	22.2	4.6	-2.2	76.5*	87.2*	62.4*
O=C(CCn1c(=O)oc2cc(Cl)ccc21)Nc1ccc(O)cc1	-2.0	-5.4	-1.9	5.5	-3.7	-4.1	·	·	·
CCOC(=O)[C@]12CCCC=C1N(Cc1ccco1)C(=O)[C@H](CC(=O)N1CCN(C(=O)c3ccco3)CC1)C2	·	·	1.6	-1.1	·	·	·	·	·
Cc1onc(-c2ccccc2)c1C(=O)Nc1sccc1C#N	·	83.3*	43.8*	11.8	-2.8	-3.0	90.8*	98.9*	65.1*
Oc1ccc(/C=C/c2ccc3cccc(O)c3n2)cc1Br	·	48.5*	43.8*	33.3	6.3	-12.4	63.3*	69.6*	75.5*
CCN(CC)C(=O)CSC(Nc1ccc(F)cc1)=C(C#N)C#N	·	39.7*	37.4*	15.2	4.8	-6.3	40.5*	51.5*	62.0*
COc1ccc(OC)c(NC(=O)CSc2sc3c(O)cc(=O)[nH]c3c2C#N)c1	22.0	5.3	-22.1	11.2	0.2	3.8	·	·	·
COc1ccc(C(=O)N/C(=C\c2ccc3c(c2)OCO3)C(=O)Nc2cccc(C(=O)O)c2)cc1	-2.0	-1.0	-1.5	5.3	-0.4	7.2	·	·	·
O=C(CCc1ccccc1)NCC1(c2ccccc2)CCCC1	-3.1	3.7	0.9	-1.7	6.8	3.4	·	·	·
Cc1ccc(C(C[N+](=O)[O-])Sc2ccc(N)cc2)cc1 (stereo not given)	2.7	2.3	-1.9	3.9	-3.9	-9.9	·	·	·
CC(=O)NC(CC(=O)O)c1ccccc1 (stereo not given)	1.3	-2.1	4.0	-3.9	-1.9	-0.4	·	·	·
Cn1cccc1/C=C1\SC(=S)N(CC(=O)O)C1=O	·	107.6*	79.9*	49.2*	-5.4	-0.7	115.2*	128.6*	116.8*
